One test deals with Prostacyclin receptor (Homo sapiens, UniProt P43119). The test can be described thus: IC50 value was evaluated by measuring the displacement of [3H]iloprost from Prostaglandin I2 receptor. The method in brief: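 Platelet plasma membranes (200 μg) incubated with 5 nM [3H]iloprost in 10 mM MgCl2, 1 mM EGTA, 50 mM Tris/HCl pH 7.4 at 0-4 °C for 90-120 min; diluted with ice-cold Tris buffer, rapidly filtered on GF/C, washed four times, bound radioactivity counted by scintillation; IC50 for displacement.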
Prostacyclin receptor, sequence (P43119 whole entry): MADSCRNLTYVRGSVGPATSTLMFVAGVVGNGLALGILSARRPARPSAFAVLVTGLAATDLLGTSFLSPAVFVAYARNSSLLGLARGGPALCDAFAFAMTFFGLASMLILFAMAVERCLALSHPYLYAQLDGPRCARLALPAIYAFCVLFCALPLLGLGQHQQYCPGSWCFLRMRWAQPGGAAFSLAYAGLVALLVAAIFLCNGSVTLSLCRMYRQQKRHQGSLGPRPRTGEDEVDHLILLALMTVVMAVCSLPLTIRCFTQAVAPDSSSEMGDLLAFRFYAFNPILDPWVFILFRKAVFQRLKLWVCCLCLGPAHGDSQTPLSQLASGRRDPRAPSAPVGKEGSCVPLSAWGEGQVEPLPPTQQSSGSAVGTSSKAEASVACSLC
(In general: In a radioligand displacement assay an active substance lowers the binding of a labelled ligand.)

The species named for another test is Homo sapiens. The test is described as follows: Inhibition of ADP-induced human platelet aggregation. Format: functional, organism-based. Put shortly:
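Human blood drawn into 1/10 volume 3.8% sodium citrate, spun 10 min at 140g for platelet-rich plasma; compound in DMSO added to PRP 3 min before ADP (5.86 μM); aggregation followed by Born aggregometry (Mustard modification) against vehicle controls; IC50 from dose-response curves.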

The IC50 is the concentration that gives 50% inhibition.

In the case of `O=C(O)CCCCCCCCn1cc(-c2ccccc2)cn1`, the IC50 at Prostacyclin receptor was more than 10 µM; in the test filed under Homo sapiens, more than 105 µM. Turning to `O=C(O)CCCCCCCCn1nc(-c2ccccc2)c(-c2ccccc2)c1-c1ccccc1`, the IC50 at Prostacyclin receptor is 0.16 µM; in the test listed under Homo sapiens, 0.4 µM. With `O=C(O)CCCCCCCn1ncc(-c2ccccc2)c1-c1ccccc1`, the results for the IC50 on Prostacyclin receptor and in the test listed under Homo sapiens were 0.16 µM and 1.5 µM, respectively.

As for `O=C(O)CCCCCCCCn1nc(-c2ccccc2)cc1-c1ccccc1`, the values for the IC50 at Prostacyclin receptor and in the test listed under Homo sapiens were more than 10 µM and more than 66 µM, respectively. `O=C(O)CCCCCCCCn1nc(-c2ccccc2)c(Cc2ccccc2)c1-c1ccccc1` yielded an IC50 in the test listed under Homo sapiens of more than 68 µM.

For the molecule `N#CCCCCCCCCn1nc(-c2ccccc2)c(-c2ccccc2)c1-c1ccccc1`, the IC50 in the test listed under Homo sapiens was more than 72 µM. In the case of `O=C(O)CCCCCCCCn1ncc(-c2ccccc2)c1-c1ccccc1`, the values for the half-maximal inhibitory concentration (IC50) at Prostacyclin receptor and in the test filed under Homo sapiens were 0.7 µM and 5.8 µM, respectively.

On to `c1ccc(-c2nn(CCCCCCCCc3nnn[nH]3)c(-c3ccccc3)c2-c2ccccc2)cc1`, for which inhibition in the test listed under Homo sapiens was half-maximal at 1.04 µM (IC50). In the case of `NC(=O)CCCCCCCCn1nc(-c2ccccc2)c(-c2ccccc2)c1-c1ccccc1`, 33 µM corresponded to half-maximal inhibition in the test listed under Homo sapiens (IC50). Same read-out and setting: under `O=C(O)CCCCCCn1cc(-c2ccccc2)c(-c2ccccc2)n1` stands more than 92 µM; under `CC(C)(C)OC(=O)COCCCCCCn1nc(-c2ccccc2)c(-c2ccccc2)c1-c1ccccc1`, more than 62 µM; under `O=C(O)COCCCCCCn1nc(-c2ccccc2)c(-c2ccccc2)c1-c1ccccc1`, 0.44 µM. Same read-out and setting: under `O=C(O)CCCCCn1nc(-c2ccccc2)c(-c2ccccc2)c1-c1ccccc1` stands more than 78 µM; under `O=C(O)CSCCCCCCn1nc(-c2ccccc2)c(-c2ccccc2)c1-c1ccccc1`, 0.87 µM. `O=C(O)CCCCCCCCCCn1nc(-c2ccccc2)c(-c2ccccc2)c1-c1ccccc1` had an IC50 in the test listed under Homo sapiens of 18.6 µM.

Take `CS(=O)(=O)NC(=O)CCCCCCCCn1nc(-c2ccccc2)c(-c2ccccc2)c1-c1ccccc1`: the IC50 in the test listed under Homo sapiens stood at 5.9 µM. `O=C(O)CCCCCCCCCn1cc(-c2ccccc2)c(-c2ccccc2)n1`: the IC50 in the test listed under Homo sapiens is more than 81 µM.

On to `O=C(O)CCCCCCCCCn1ncc(-c2ccccc2)c1-c1ccccc1`, for which, in the test filed under Homo sapiens, the IC50 was more than 82 µM. In the test filed under Homo sapiens, `COC(=O)CCCCCCCCn1nc(-c2ccccc2)c(-c2ccccc2)c1-c1ccccc1` showed an IC50 of 4.3 µM. Take `CNC(=O)CCCCCCCCn1nc(-c2ccccc2)c(-c2ccccc2)c1-c1ccccc1`: the IC50 in the test filed under Homo sapiens was more than 68 µM. The molecule `O=C(O)CCCCCCn1nc(-c2ccccc2)c(-c2ccccc2)c1-c1ccccc1` returned a half-inhibitory concentration (IC50) in the test listed under Homo sapiens of 22.4 µM. As to `O=C(O)CCCCCCCCn1cc(-c2ccccc2)c(-c2ccccc2)n1`, the IC50 at Prostacyclin receptor was 0.35 µM; in the test listed under Homo sapiens, 4.5 µM.

With `O=C(O)CCCCCCCn1nc(-c2ccccc2)c(-c2ccccc2)c1-c1ccccc1`, it took 3.4 µM to reach half-maximal inhibition in the test filed under Homo sapiens (IC50). Turning to `O=C(O)CS(=O)(=O)CCCCCCn1nc(-c2ccccc2)c(-c2ccccc2)c1-c1ccccc1`, in the test listed under Homo sapiens, it took 22 µM to reach half-maximal inhibition (IC50). As for `O=C(O)CCCCCCCn1cc(-c2ccccc2)c(-c2ccccc2)n1`, in the test listed under Homo sapiens, the half-inhibitory concentration (IC50) was more than 85 µM. Still for that read-out and setting: under `O=C(O)CCCCCCCCCn1nc(-c2ccccc2)c(-c2ccccc2)c1-c1ccccc1` stands 5.5 µM; under `CCc1c(-c2ccccc2)nn(CCCCCCCCC(=O)O)c1-c1ccccc1`, more than 79 µM. For `O=C(O)CCCCCCn1ncc(-c2ccccc2)c1-c1ccccc1`, the IC50 in the test filed under Homo sapiens is more than 92 µM. In the case of `O=C(O)C[S+]([O-])CCCCCCn1nc(-c2ccccc2)c(-c2ccccc2)c1-c1ccccc1` (stereo not given), it took 6.5 µM to reach half-maximal inhibition in the test filed under Homo sapiens (IC50).

These data come from ChEMBL document CHEMBL1125296, “Structure-activity relationships associated with 3,4,5-triphenyl-1H-pyrazole-1-nonanoic acid, a nonprostanoid prostacyclin mimetic” (J Med Chem, 1992).
